Source: ChEMBL document CHEMBL4190394, “Discovery of Novel Pazopanib-Based HDAC and VEGFR Dual Inhibitors Targeting Cancer Epigenetics and Angiogenesis Simultaneously” (J Med Chem, 2018)
Calls of active or inactive are those of the source. No cut-off for these calls is given here.

Key:
HT-29 [1] = test: Antitumor activity against human HT-29 cells xenografted in BALB/c nu mouse assessed as tumor growth level at 100 mg/kg, po administered for 25 consecutive days measured every 3 days during compound dosing relative to control; format: functional
How it was run: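 HT-29 cells (1×10^7) implanted s.c. in right flank of male BALB/c-nu mice aged 5–6 weeks. At about 100 mm³ (day 10), mice randomized 6 per group and dosed orally for 25 consecutive days. Controls received PBS with 5% DMSO. T/C is mean RTV (Vt/V0) treated over control. TGI taken from final tumor weights. Student's two-tailed t test.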

[2] = target: T1, Vascular endothelial growth factor receptor 2 (Homo sapiens, UniProt P35968); test: Inhibition of VEGF-stimulated VEGFR2 phosphorylation in human HUVEC cells at 100 nM preincubated for 2 hrs followed by VEGF stimulation by Western blot analysis; format: cell-based
How it was run: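 HUVECs pretreated 2 h with compound or DMSO, then stimulated with VEGF (50 ng/ml). Cells lysed in ice-cold RIPA and protein measured by BCA. Lysates run on SDS-PAGE and immunoblotted for phospho-VEGFR-2, with total VEGFR-2 as loading control. Detection by ECL.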

[3] = target: Histone deacetylase 1/2/3 (Homo sapiens) (UniProt Q13547+O15379+Q92769); conditions: HeLa, at 100 nM
KG-1 = test: Antiproliferative activity against human KG1 cells after 72 hrs by MTT assay; format: functional, cell-based; conditions: KG-1, 72 h
HUVEC [4] = test: Antiangiogenic activity in human HUVEC cells assessed as reduction in capillary-like tubular network formation at 0.1 uM after 6 hrs by phase-contrast microscopy; format: functional, cell-based
How it was run: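 HUVECs trypsinized and seeded at 40000/well on Matrigel polymerized 0.5 h at 37 °C. Cells held 6 h at 37 °C in M199 with 5% FBS, with compound or DMSO. Tube formation viewed and photographed by phase-contrast microscopy at 200 magnification. Three independent experiments.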

HT-1080 = test: Antiproliferative activity against human HT1080 cells after 72 hrs by MTT assay; format: functional, cell-based; conditions: HT-1080, 72 h
Histone deacetylase 2 = Histone deacetylase 2 (Homo sapiens, UniProt Q92769)
[5] = target: T1, Vascular endothelial growth factor receptor 2; test: Inhibition of VEGFR-2 (unknown origin) after 40 mins by kinase-Glo assay
How it was run: (§1)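 Kinase-Glo luminescent assay run by a contract lab. Compound, kinase, substrate and ATP diluted in kinase buffer and incubated 40 min at room temperature. IC50 obtained by nonlinear regression of normalized dose–response.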

HeLa = test: Antiproliferative activity against human HeLa cells after 72 hrs by MTT assay; format: functional, cell-based
Histone deacetylase 8 = Histone deacetylase 8 (Homo sapiens, UniProt Q9BY41); test: Inhibition of HDAC8 (unknown origin) using fluorogenic Boc-Lys(trifluoroacetyl)-AMC as substrate preincubated for 5 mins followed by substrate addition measured after 30 mins by fluorescence-based assay
[6] = target: Macrophage colony-stimulating factor 1 receptor (Homo sapiens, UniProt P07333); test: Inhibition of C-fms (unknown origin) after 40 mins by kinase-Glo assay
[7] = target: Fibroblast growth factor receptor 1 (Homo sapiens, UniProt P11362); test: Inhibition of FGFR1 (unknown origin) after 40 mins by kinase-Glo assay
[8] = target: Vascular endothelial growth factor receptor 3 (Homo sapiens, UniProt P35916); test: Inhibition of VEGFR-3 (unknown origin) after 40 mins by kinase-Glo assay
[9] = target: Mast/stem cell growth factor receptor Kit (Homo sapiens, UniProt P10721); test: Inhibition of C-kit (unknown origin) after 40 mins by kinase-Glo assay; how it was run: as §1
[10] = target: Platelet-derived growth factor receptor beta (Homo sapiens, UniProt P09619); test: Inhibition of PDGFRbeta (unknown origin) after 40 mins by kinase-Glo assay; how it was run: as §1
HT-29 [11] = test: Antiproliferative activity against human HT-29 cells after 72 hrs by MTT assay; format: functional, cell-based; conditions: HT-29, 72 h
HEL = test: Antiproliferative activity against human HEL cells after 72 hrs by MTT assay; format: functional, cell-based
PC-3 = test: Antiproliferative activity against human PC3 cells after 72 hrs by MTT assay; format: functional, cell-based; conditions: PC-3, 72 h
AGS = test: Antiproliferative activity against human AGS cells after 72 hrs by MTT assay; format: functional, cell-based
Thoracic aorta = test: Antiangiogenic activity in Sprague-Dawley rat thoracic aorta ring assessed as reduction in micro-vessel growth at 5 uM treated every day for 6 days by matrigel-based inverted microscopic analysis relative to control; format: functional, tissue-based
How it was run: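 Aortas taken from 4–6-week-old Sprague–Dawley rats, cut into 1-mm rings and embedded in Matrigel. Rings held 30 min at 37 °C, 5% CO2, then treated daily for 6 days with compound or 0.5% DMSO vehicle. Microvessel outgrowth photographed on day 7 at ×200. Three independent experiments.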

K562 = test: Antiproliferative activity against human K562 cells after 72 hrs by MTT assay; format: functional, cell-based; conditions: K562, 72 h
[12] = target: Protein deacetylase HDAC6 (Homo sapiens, UniProt Q9UBN7); test: Inhibition of HDAC6 (unknown origin) using fluorogenic Boc-Lys(acetyl)-AMC as substrate preincubated for 5 mins followed by substrate addition measured after 30 mins by fluorescence-based assay
ACHN = test: Antiproliferative activity against human ACHN cells after 72 hrs by MTT assay; format: functional, cell-based
[13] = target: Vascular endothelial growth factor receptor 1 (Homo sapiens, UniProt P17948); test: Inhibition of VEGFR-1 (unknown origin) after 40 mins by kinase-Glo assay; how it was run: as §1
HUVEC [14] = test: Cytotoxicity activity against HUVEC after 72 hrs by MTT assay; format: cell-based; conditions: Homo sapiens
How it was run: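 HUVECs kept in RPMI1640 with 10% FBS at 37 °C, 5% CO2. Cells seeded the day before, grown 12 h, then exposed to a range of compound concentrations for 72 h. Then 0.5% MTT added for 4 h, formazan dissolved in DMSO, and absorbance read at 570 nm.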

Histone deacetylase = format: protein assay, Homo sapiens
MDA-MB-231 = test: Antiproliferative activity against human MDA-MB-231 cells after 72 hrs by MTT assay; format: functional, cell-based; conditions: MDA-MB-231, 72 h
[15] = target: T1, Vascular endothelial growth factor receptor 2; test: Inhibition of VEGFR-2 (unknown origin) at 0.2 uM after 40 mins by kinase-Glo assay relative to control
How it was run: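 VEGFR-2 tested at a single 200 nM concentration in a Kinase-Glo assay. Compound, kinase, substrate and ATP incubated 40 min at room temperature, then Kinase-Glo reagent added for 15 min and luminescence read. Inhibition rate reported. Replicates n ≥ 2.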

MOLT-4 = test: Antiproliferative activity against human MOLT4 cells after 72 hrs by MTT assay; format: functional, cell-based; conditions: MOLT-4, 72 h

T1 sequence (P35968 whole entry): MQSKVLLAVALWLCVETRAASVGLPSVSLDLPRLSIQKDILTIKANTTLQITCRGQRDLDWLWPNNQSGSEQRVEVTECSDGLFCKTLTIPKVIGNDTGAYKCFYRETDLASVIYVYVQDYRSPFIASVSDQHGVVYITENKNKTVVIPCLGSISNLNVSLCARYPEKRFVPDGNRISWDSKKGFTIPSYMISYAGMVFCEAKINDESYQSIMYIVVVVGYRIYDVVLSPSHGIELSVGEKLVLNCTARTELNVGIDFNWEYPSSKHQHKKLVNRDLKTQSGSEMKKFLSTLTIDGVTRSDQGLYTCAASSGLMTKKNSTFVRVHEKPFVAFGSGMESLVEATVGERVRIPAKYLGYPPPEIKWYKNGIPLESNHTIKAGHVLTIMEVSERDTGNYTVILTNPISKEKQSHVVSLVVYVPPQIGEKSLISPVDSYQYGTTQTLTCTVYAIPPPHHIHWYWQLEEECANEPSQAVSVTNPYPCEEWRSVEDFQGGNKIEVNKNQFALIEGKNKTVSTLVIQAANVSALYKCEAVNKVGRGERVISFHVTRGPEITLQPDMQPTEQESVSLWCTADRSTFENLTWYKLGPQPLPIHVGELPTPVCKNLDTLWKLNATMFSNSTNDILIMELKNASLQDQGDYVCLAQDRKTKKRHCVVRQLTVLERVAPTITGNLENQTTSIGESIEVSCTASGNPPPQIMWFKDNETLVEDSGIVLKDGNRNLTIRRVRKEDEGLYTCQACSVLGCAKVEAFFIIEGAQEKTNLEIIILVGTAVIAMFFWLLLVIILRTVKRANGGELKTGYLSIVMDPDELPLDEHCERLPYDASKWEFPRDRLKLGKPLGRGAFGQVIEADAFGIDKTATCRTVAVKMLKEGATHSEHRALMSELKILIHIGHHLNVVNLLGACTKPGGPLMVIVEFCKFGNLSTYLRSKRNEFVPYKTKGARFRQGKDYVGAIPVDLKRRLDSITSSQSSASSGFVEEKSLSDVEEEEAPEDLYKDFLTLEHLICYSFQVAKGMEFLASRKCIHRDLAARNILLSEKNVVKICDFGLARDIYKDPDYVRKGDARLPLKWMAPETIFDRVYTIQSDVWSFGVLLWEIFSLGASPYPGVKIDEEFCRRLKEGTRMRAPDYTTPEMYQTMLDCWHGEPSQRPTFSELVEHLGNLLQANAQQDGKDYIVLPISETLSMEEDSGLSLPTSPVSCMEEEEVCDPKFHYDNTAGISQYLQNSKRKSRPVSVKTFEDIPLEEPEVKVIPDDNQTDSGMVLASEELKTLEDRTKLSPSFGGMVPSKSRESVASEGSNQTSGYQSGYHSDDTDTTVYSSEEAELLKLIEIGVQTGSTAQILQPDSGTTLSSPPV
Sequence of Platelet-derived growth factor receptor beta (P09619 whole entry): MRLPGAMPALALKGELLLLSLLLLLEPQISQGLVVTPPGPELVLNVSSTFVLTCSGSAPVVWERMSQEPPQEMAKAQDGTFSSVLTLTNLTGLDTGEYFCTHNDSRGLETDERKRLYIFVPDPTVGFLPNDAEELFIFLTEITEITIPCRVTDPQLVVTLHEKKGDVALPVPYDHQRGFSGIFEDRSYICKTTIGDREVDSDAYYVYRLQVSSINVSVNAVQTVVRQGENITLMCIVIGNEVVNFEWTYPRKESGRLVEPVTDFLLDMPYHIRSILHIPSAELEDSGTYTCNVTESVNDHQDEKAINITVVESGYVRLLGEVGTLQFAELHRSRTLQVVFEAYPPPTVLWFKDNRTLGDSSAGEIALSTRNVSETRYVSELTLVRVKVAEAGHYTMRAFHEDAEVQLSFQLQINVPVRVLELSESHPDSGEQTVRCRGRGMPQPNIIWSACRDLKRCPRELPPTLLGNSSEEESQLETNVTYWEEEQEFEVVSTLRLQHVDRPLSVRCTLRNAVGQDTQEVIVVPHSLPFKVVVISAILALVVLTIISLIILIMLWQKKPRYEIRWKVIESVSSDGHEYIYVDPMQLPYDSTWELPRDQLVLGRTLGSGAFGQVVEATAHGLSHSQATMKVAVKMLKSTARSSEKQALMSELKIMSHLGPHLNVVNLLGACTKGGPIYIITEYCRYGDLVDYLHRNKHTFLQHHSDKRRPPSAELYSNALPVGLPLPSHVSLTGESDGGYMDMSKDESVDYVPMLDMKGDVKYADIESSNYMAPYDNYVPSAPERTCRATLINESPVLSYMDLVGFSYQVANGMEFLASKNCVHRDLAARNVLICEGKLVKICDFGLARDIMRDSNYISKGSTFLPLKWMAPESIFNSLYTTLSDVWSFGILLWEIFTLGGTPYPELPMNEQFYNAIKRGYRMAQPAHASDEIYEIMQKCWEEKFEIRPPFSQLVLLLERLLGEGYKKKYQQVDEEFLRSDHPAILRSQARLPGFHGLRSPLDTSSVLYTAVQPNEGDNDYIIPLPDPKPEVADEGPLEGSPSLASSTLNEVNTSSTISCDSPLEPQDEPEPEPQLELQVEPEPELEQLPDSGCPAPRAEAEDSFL
Sequence of Macrophage colony-stimulating factor 1 receptor (P07333 whole entry): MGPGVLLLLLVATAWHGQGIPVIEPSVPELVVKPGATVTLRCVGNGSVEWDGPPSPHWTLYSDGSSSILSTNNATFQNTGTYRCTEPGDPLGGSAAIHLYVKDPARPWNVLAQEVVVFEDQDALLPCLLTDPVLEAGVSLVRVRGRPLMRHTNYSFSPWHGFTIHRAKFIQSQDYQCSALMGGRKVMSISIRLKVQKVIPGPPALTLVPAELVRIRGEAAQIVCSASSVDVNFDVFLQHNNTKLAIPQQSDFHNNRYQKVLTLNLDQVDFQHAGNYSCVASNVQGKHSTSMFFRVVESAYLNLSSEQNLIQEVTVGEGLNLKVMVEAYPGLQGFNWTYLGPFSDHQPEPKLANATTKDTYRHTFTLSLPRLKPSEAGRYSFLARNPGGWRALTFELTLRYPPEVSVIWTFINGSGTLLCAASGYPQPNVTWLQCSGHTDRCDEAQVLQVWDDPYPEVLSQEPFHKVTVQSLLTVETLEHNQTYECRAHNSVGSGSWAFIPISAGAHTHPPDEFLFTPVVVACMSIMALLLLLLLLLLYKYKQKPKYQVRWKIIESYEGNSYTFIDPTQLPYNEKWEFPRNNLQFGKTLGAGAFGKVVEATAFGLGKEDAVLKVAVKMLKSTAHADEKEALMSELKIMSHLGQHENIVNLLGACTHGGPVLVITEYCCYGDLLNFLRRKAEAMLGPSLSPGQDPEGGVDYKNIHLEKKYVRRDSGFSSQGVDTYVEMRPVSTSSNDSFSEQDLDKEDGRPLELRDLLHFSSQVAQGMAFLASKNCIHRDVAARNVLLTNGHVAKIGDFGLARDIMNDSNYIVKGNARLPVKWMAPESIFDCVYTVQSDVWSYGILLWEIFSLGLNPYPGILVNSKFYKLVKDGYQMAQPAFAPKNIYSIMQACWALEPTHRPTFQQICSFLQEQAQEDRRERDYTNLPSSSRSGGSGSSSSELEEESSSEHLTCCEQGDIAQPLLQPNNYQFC
Sequence of Histone deacetylase 2 (Q92769 whole entry): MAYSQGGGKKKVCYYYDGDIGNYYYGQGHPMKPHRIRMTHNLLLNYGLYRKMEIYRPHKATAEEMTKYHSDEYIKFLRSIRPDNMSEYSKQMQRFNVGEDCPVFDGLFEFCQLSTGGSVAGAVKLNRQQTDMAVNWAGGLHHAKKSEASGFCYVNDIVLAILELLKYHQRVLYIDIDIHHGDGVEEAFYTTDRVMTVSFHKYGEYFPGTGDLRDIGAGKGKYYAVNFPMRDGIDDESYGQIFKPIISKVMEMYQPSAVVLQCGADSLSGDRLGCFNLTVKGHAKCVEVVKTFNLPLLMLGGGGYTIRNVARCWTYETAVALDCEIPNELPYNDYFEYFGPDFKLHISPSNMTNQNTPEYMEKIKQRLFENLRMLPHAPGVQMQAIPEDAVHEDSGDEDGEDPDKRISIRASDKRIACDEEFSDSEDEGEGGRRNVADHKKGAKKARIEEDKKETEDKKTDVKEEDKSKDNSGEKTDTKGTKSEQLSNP
Sequence of Fibroblast growth factor receptor 1 (P11362 whole entry): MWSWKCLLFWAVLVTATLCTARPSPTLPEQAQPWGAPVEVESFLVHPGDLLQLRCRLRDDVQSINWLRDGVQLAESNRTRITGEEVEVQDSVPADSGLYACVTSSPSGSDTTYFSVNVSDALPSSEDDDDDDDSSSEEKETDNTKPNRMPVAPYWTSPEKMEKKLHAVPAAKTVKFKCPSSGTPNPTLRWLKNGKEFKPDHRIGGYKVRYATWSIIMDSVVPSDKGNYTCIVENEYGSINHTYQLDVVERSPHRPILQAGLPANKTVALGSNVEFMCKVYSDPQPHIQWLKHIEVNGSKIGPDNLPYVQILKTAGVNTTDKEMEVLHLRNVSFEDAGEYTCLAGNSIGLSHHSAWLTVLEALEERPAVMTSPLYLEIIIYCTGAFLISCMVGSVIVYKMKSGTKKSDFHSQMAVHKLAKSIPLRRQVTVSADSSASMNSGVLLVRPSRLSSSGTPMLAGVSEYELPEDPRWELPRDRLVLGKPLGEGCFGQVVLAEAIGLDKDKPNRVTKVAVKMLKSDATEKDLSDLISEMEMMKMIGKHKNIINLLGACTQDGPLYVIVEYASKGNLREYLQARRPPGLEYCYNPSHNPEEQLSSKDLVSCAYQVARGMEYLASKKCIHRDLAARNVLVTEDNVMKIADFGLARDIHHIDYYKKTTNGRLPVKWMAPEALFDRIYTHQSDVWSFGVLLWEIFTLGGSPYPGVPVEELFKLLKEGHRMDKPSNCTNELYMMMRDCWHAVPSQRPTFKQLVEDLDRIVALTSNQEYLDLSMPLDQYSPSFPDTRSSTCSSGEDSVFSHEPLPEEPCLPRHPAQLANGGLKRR

Structure (SMILES): O=C(CCCCCCC(=O)Nc1ccccc1)NO [VORINOSTAT]
- T/C (HT-29 [1]): 66%
- inhibition [2]: inactive

Structure (SMILES): Cc1c2ccc(N(C)c3ccnc(Nc4ccc(C(=O)NCCCCCCC(=O)NO)cc4)n3)cc2nn1C
- inhibition [3]: Active
- IC50 (KG-1): 1600 nM
- Activity (HUVEC [4]): Active
- IC50 (HT-1080): 1970 nM
- IC50 (Histone deacetylase 2): 380 nM
- IC50 [5]: 46 nM
- IC50 (HeLa): 4360 nM
- IC50 (Histone deacetylase 8): 1660 nM
- IC50 [6]: 581 nM
- IC50 [7]: 409 nM
- IC50 [8]: 113 nM
- IC50 [9]: 163 nM
- IC50 [10]: 111 nM
- IC50 (HT-29 [11]): 2510 nM
- IC50 (HEL): 2800 nM
- IC50 (PC-3): 1690 nM
- IC50 (AGS): 4440 nM
- Activity (Thoracic aorta): Active
- IC50 (K562): 990 nM
- IC50 [12]: 72 nM
- IC50 (ACHN): > 5000 nM
- inhibition [2]: Active
- IC50 [13]: 35 nM
- IC50 (HUVEC [14]): 21100 nM
- IC50 (Histone deacetylase): 3.3 nM
- IC50 (MDA-MB-231): 2960 nM
- inhibition [15]: 93%
- IC50 (MOLT-4): 310 nM
